Screens deposited in PubChem BioAssay by several laboratories.
The list is not random: actives were taken first. Their share in the collection is about 0.91%.
PMI act hi M6P: human PMI activators, high substrate, primary screen, biochemical, fluorescence intensity, near-saturating mannose 6-phosphate | Mannose-6-phosphate isomerase (Homo sapiens), P34949 | coupled PMI enzyme assay, resazurin fluorescence, 20 min; hits give high values; 1 = untreated enzyme, 0 = substrate-free blank | activation factor at 20 µM | hit rate 0.34% among 190,000;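 active = activation factor of 2 or more at 20 µM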
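Test system: human PMI in coupled enzyme assay; Input: PMI at 15 ng/mL final; Medium: HEPES buffer, pH 7.4; Schedule: 20 min incubation at room temperature; Technique: resorufin fluorescence at Ex 544/Em 590 nm; Compound: 20 µM single dose; Probe or stimulus: Near-saturating mannose-6-phosphate, 1.0 mM.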
Tb hexokinase: Trypanosoma brucei hexokinase 1 inhibitors, primary screen, biochemical, G6PDH-coupled NADH absorbance, MLSCN library | recombinant TbHK1, G6PDH-coupled NADH A340 | inhibition, % at 10 µM | hit rate 0.11% among 220,000;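 active = inhibition of 50% or more in the single-dose primary screen; inactive = inhibition below 50%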
G6PDH CS: L. mesenteroides G6PDH inhibitors, counter-screen for G6PDH-coupled screening assays, biochemical, Leuconostoc mesenteroides enzyme; hit rate 0.12% among 200,000; inhibition, % at 5 µM; AID 1020, 2008; Purified L. mesenteroides G6PDH, diaphorase/resazurin coupled fluorescence, 45 min; glucose-6-phosphate dehydrogenase [Leuconostoc mesenteroides]; in the data active = inhibition above about 50%
p97 ATPase inh: inhibitors of human p97 ATPase, primary screen, biochemical; hit rate 0.42% among 220,000; Transitional endoplasmic reticulum ATPase (Homo sapiens), P55072; AID 1481, 2009; recombinant p97 ATPase, Kinase-Glo ATP luminescence, 3 h; inhibition, % at 8 µM; in the data active = inhibition above about 15%
Target sequence (P55072 whole entry, looked up): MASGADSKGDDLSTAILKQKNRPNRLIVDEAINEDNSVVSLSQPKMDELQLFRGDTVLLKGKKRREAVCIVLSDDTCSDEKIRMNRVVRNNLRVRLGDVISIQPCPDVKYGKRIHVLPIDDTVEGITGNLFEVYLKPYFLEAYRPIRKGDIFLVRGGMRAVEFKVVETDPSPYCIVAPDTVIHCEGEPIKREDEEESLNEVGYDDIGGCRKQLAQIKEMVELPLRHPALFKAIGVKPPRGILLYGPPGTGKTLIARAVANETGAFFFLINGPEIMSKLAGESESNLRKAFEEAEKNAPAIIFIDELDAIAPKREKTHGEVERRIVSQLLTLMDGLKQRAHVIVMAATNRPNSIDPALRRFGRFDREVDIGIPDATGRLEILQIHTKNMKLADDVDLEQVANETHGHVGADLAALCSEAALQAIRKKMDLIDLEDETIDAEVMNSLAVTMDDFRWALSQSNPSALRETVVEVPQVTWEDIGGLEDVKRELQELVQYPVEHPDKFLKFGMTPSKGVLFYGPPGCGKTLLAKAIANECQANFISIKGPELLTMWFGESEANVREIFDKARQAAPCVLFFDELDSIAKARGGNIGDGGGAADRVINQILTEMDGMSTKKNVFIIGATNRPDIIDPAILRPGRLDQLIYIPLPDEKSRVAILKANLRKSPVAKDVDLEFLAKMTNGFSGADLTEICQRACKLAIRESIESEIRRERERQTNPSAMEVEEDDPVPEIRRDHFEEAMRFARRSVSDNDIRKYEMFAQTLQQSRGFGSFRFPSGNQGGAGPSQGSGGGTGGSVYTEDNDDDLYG
Redox H2O2 prof: compounds producing H2O2 with reducing agent – biochemical, NIH compound library profiling, artefact control for MLSCN library redox annotation, primary screen; DTT-dependent redox cycling H2O2, phenol red/HRP absorbance; 100% = 100 µM peroxide control, 0% = buffer; activation, % at 10 µM; hit rate 0.03% among 200,000;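 active = activation of at least 50% relative to the plate's high and low controls in the primary single-dose screen; inactive = activation below 50%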;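 also: compound incubated with DTT at 0.8 mM final as the reducing agent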
PMI activator: activators of human PMI, primary screen, biochemical, fluorescence intensity, near-Km mannose 6-phosphate. Mannose-6-phosphate isomerase (Homo sapiens), P34949. purified human PMI, coupled resazurin fluorescence, 20 min; hits give high values; 1 = vehicle control, 0 substrate-free wells. activation factor at 20 µM. hit rate 0.005% among 190,000. AID 1214, 2008;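 active = activation factor of 2 or more at 20 µM, relative to plate controls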
Hits are given with their value.

What do the screens show for `O=C(O)c1ccccc1Nc1cccc(C(F)(F)F)c1`?
PMI act hi M6P: inactive; Tb hexokinase: inactive; G6PDH CS: inactive; p97 ATPase inh: 15; Redox H2O2 prof: inactive; PMI activator: inactive

How did Cc1cccc(C)c1NC(=S)N(Cc1ccccc1)Cc1cccs1 do in these assays?
PMI act hi M6P: inactive; Tb hexokinase: inactive; G6PDH CS: inactive; p97 ATPase inh: inactive; Redox H2O2 prof: inactive; PMI activator: inactive

How did COc1cc(C2Nc3ccc4ncccc4c3C3=C2C(=O)CCC3)cc(OC)c1O (stereo not given) do in these assays?
PMI act hi M6P: inactive; Tb hexokinase: inactive; G6PDH CS: 50; p97 ATPase inh: inactive; Redox H2O2 prof: inactive; PMI activator: inactive

Results for N#C/C(=C\c1coc2ccccc2c1=O)C(N)=S ?
PMI act hi M6P: inactive; Tb hexokinase: inactive; G6PDH CS: inactive; p97 ATPase inh: inactive; Redox H2O2 prof: inactive; PMI activator: inactive

What do the screens show for `Cn1c(N/N=C/c2cc3ccccc3nc2Cl)nc2ccccc21`?
PMI act hi M6P: inactive; Tb hexokinase: inactive; G6PDH CS: inactive; p97 ATPase inh: inactive; Redox H2O2 prof: inactive; PMI activator: inactive

Results for Cc1[nH]c2ccccc2c1/C=N/Nc1ccc(F)cc1F ?
PMI act hi M6P: 2.1; Tb hexokinase: inactive; G6PDH CS: inactive; p97 ATPase inh: inactive; Redox H2O2 prof: inactive; PMI activator: inactive

Results for O=[N+]([O-])c1ccc(O)c2cccnc12 ?
PMI act hi M6P: inactive; Tb hexokinase: inactive; G6PDH CS: inactive; p97 ATPase inh: inactive; Redox H2O2 prof: inactive; PMI activator: inactive

Results for OCCNc1nc(Nc2ccccc2)nc2ccccc12 ?
PMI act hi M6P: inactive; Tb hexokinase: inactive; G6PDH CS: inactive; p97 ATPase inh: inactive; Redox H2O2 prof: inactive; PMI activator: inactive

How did C/C(=N\Nc1ccc(C(=O)O)cc1)c1ccc(-n2ccnc2)cc1 do in these assays?
PMI act hi M6P: 2; Tb hexokinase: inactive; G6PDH CS: inactive; p97 ATPase inh: inactive; Redox H2O2 prof: inactive; PMI activator: inactive

What do the screens show for `COc1ccc(CC2(CO)CCN(Cc3nc(C(C)C)cs3)CC2)cc1`?
PMI act hi M6P: inactive; Tb hexokinase: inactive; G6PDH CS: inactive; p97 ATPase inh: inactive; Redox H2O2 prof: inactive; PMI activator: inactive

What do the screens show for `Cc1ccccc1C(=O)NC(=S)Nc1ccccc1C(=O)O`?
PMI act hi M6P: inactive; Tb hexokinase: inactive; G6PDH CS: inactive; p97 ATPase inh: inactive; Redox H2O2 prof: inactive; PMI activator: inactive

Results for CCN(CC)C(=O)c1ccccc1NS(C)(=O)=O ?
PMI act hi M6P: inactive; Tb hexokinase: inactive; G6PDH CS: inactive; p97 ATPase inh: inactive; Redox H2O2 prof: inactive; PMI activator: inactive

What do the screens show for `CCc1ccc(S(=O)(=O)/N=C2/C=C(Sc3ncn[nH]3)C(=O)c3ccccc32)cc1`?
PMI act hi M6P: inactive; Tb hexokinase: inactive; G6PDH CS: 52; p97 ATPase inh: inactive; Redox H2O2 prof: inactive; PMI activator: inactive

How did Cc1ccc(N/N=C(\C#N)C(N)=S)c(C)c1 do in these assays?
PMI act hi M6P: 3; Tb hexokinase: inactive; G6PDH CS: inactive; p97 ATPase inh: inactive; Redox H2O2 prof: inactive; PMI activator: inactive

Results for COc1cc(/C=N/NC(N)=O)ccc1OC(=O)c1cccs1 ?
PMI act hi M6P: inactive; Tb hexokinase: inactive; G6PDH CS: inactive; p97 ATPase inh: inactive; Redox H2O2 prof: inactive; PMI activator: inactive

Results for COC(=O)CC1c2cc(OC)c(OC)cc2CC(=O)c2cc(OC)c(OC)cc21 (stereo not given) ?
PMI act hi M6P: 2; Tb hexokinase: inactive; G6PDH CS: inactive; p97 ATPase inh: inactive; Redox H2O2 prof: inactive; PMI activator: inactive

Results for Cc1cc(C)c(S(=O)(=O)N(C)c2ccccc2)c(C)c1 ?
PMI act hi M6P: inactive; Tb hexokinase: inactive; G6PDH CS: inactive; p97 ATPase inh: inactive; Redox H2O2 prof: inactive; PMI activator: inactive

Results for O=C(O)c1cc(Br)ccc1NN=C1CCCCC1 ?
PMI act hi M6P: 2.9; Tb hexokinase: inactive; G6PDH CS: inactive; p97 ATPase inh: inactive; Redox H2O2 prof: inactive; PMI activator: inactive

What do the screens show for `Oc1cccc(/C=N/NC(=S)NCCN2CCOCC2)c1O`?
PMI act hi M6P: inactive; Tb hexokinase: inactive; G6PDH CS: 60; p97 ATPase inh: inactive; Redox H2O2 prof: inactive; PMI activator: inactive

Results for CCOC(=O)c1c(C)[nH]c(C(=O)COC(=O)CCS(=O)(=O)c2ccc(C)cc2)c1C ?
PMI act hi M6P: inactive; Tb hexokinase: inactive; G6PDH CS: inactive; p97 ATPase inh: inactive; PMI activator: inactive

Results for COC(=O)c1ccccc1NC(=S)NC(=O)c1ccc(C)cc1 ?
PMI act hi M6P: inactive; Tb hexokinase: inactive; G6PDH CS: inactive; p97 ATPase inh: inactive; Redox H2O2 prof: inactive; PMI activator: inactive

Results for CCCCCCCCCCCCCCCC[n+]1cccc2ccccc21 ?
PMI act hi M6P: inactive; Tb hexokinase: 55; G6PDH CS: inactive; p97 ATPase inh: inactive; Redox H2O2 prof: inactive; PMI activator: inactive

Results for CN1CCN(NC(=S)NC2CCCCC2)CC1 ?
PMI act hi M6P: inactive; Tb hexokinase: inactive; G6PDH CS: inactive; p97 ATPase inh: inactive; Redox H2O2 prof: inactive; PMI activator: inactive

How did Cc1ccc(N=C2NC(=O)/C(=C/c3cccn3C)S2)c(C)c1 do in these assays?
Tb hexokinase: inactive; p97 ATPase inh: inactive

How did O=[N+]([O-])c1cc(Cl)c2cccnc2c1O do in these assays?
PMI act hi M6P: inactive; Tb hexokinase: inactive; G6PDH CS: inactive; p97 ATPase inh: inactive; Redox H2O2 prof: inactive; PMI activator: inactive

How did NC(=O)CN1CCOCCOCCN(CC(N)=O)CCOCCOCC1 do in these assays?
PMI act hi M6P: inactive; Tb hexokinase: inactive; G6PDH CS: inactive; p97 ATPase inh: inactive; Redox H2O2 prof: inactive; PMI activator: inactive

How did O=[N+]([O-])c1ccc(O)c2ncccc12 do in these assays?
PMI act hi M6P: inactive; Tb hexokinase: inactive; G6PDH CS: 66; p97 ATPase inh: inactive; Redox H2O2 prof: inactive; PMI activator: inactive

Results for COC(=O)C1=C(C(=O)OC)SC2(S1)C(C(=O)OC)=C(C(=O)OC)SC1=C2c2cc(C)ccc2NC1(C)C ?
PMI act hi M6P: inactive; Tb hexokinase: inactive; G6PDH CS: inactive; p97 ATPase inh: inactive; Redox H2O2 prof: inactive; PMI activator: inactive
